Source: ChEMBL document CHEMBL3632592, “Identification of Highly Promising Antioxidants/Neuroprotectants Based on Nucleoside 5'-Phosphorothioate Scaffold. Synthesis, Activity, and Mechanisms of Action” (J Med Chem, 2015)
pEC50, pIC50: −log10 of the molar value. The source made the active and inactive calls. No cut-off for these calls is given here.

System: not listed separately
Test: Antioxidant activity assessed as inhibition of Fe2+-induced DMPO-OH adduct formation from H2O2 preincubated for 30 secs followed by DMPO/H2O2 addition measured after 150 secs by ESR analysis
Format: physicochemical
Conditions: not given
Summary of the method: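 Fenton/ESR spin trapping: 1 mM ammonium iron(II) sulfate was added to 5–500 µM compound, then Tris buffer pH 7.4 (final pH 7.2–7.4). After 30 s, 100 mM DMPO and 100 mM H2O2 were added (stock concentrations). The ESR spectrum was recorded 150 s after H2O2, at room temperature. DMPO-OH adduct expressed as % of control containing FeSO4, H2O2 and DMPO only.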

Compound	pIC50
Nc1nc(Cl)nc2c1ncn2[C@@H]1O[C@H](COP(=O)(S)OP(=O)(O)O)[C@@H](O)[C@H]1O (stereo in doubt; 8B)	4.41
Nc1nc(Cl)nc2c1ncn2[C@@H]1O[C@H](COP(=O)(S)OP(=O)(O)OP(=O)(O)O)[C@@H](O)[C@H]1O (stereo in doubt; 9A)	4.43
Nc1nc(Cl)nc2c1ncn2[C@@H]1O[C@H](COP(=O)(O)OP(=O)(O)S)[C@@H](O)[C@H]1O (stereo partly drawn)	4.68
Nc1nc(Cl)nc2c1ncn2[C@@H]1O[C@H](COP(=O)(S)OP(=O)(O)O)[C@@H](O)[C@H]1O (stereo in doubt; 8A)	4.44
Nc1ncnc2c1ncn2[C@@H]1O[C@H](COP(=O)(S)OP(=O)(O)O)[C@@H](O)[C@H]1O (stereo in doubt; 6B)	4.44
O=C(O)CN(CCN(CC(=O)O)CC(=O)O)CC(=O)O [EDETIC ACID]	4.27
Nc1nc(Cl)nc2c1ncn2[C@@H]1O[C@H](COP(=O)(S)OP(=O)(O)OP(=O)(O)O)[C@@H](O)[C@H]1O (stereo in doubt; 9B)	4.57

System: Cerebral cortex neuron
Test: Neuroprotective activity against Fe2+-induced oxidative damage in rat primary cortical neurons assessed as cell viability at 0.01 to 25 uM after 24 hrs by MTT assay
Format: functional, cell-based
Conditions: not given
Summary of the method: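 Rat (1-day-old) cortical neurons were grown serum-free in DMEM/F12 with B-27 on poly-ornithine, treated with Ara-C and cultured 5 d. Cells were pretreated with nucleotide (0.01–25 µM), then exposed to FeSO4 3 µM final for 24 h. MTT 1 mg/mL was added for 2 h at 37 °C, formazan dissolved in DMSO, A550 read. Viability given as % of vehicle control; three independent experiments in triplicate.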

Compound	Activity
CSc1nc(N)c2ncn([C@@H]3O[C@H](COP(=O)(S)OP(=O)(O)O)[C@@H](O)[C@H]3O)c2n1 (stereo in doubt; 7B)	Active

System: PC-12
Test: cells
Conditions: Rattus norvegicus, PC-12, 1 h

Compound	pIC50
Nc1nc(Cl)nc2c1ncn2[C@@H]1O[C@H](COP(=O)(S)OP(=O)(O)OP(=O)(O)O)[C@@H](O)[C@H]1O (stereo in doubt; 9A)	3.97
Nc1nc(Cl)nc2c1ncn2[C@@H]1O[C@H](COP(=O)(O)OP(=O)(O)S)[C@@H](O)[C@H]1O (stereo partly drawn)	5.30
Nc1nc(Cl)nc2c1ncn2[C@@H]1O[C@H](COP(=O)(S)OP(=O)(O)O)[C@@H](O)[C@H]1O (stereo in doubt; 8A)	6.70

System: PC-12
Test: not given
Conditions: not given

Compound	pIC50
Nc1nc(Cl)nc2c1ncn2[C@@H]1O[C@H](COP(=O)(S)OP(=O)(O)O)[C@@H](O)[C@H]1O (stereo in doubt; 8B)	6.96
Nc1ncnc2c1ncn2[C@@H]1O[C@H](COP(=O)(S)OP(=O)(O)O)[C@@H](O)[C@H]1O (stereo in doubt; 6B)	4.41
Nc1nc(Cl)nc2c1ncn2[C@@H]1O[C@H](COP(=O)(S)OP(=O)(O)OP(=O)(O)O)[C@@H](O)[C@H]1O (stereo in doubt; 9B)	4.00

System: not listed separately
Test: Antioxidant activity assessed as ABTS radical scavenging activity after 7 mins
Format: physicochemical
Conditions: not given
Summary of the method: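 ABTS radical cation made from 7 mM ABTS with 2.45 mM persulfate (final), kept in the dark at room temperature 12–16 h. It was then diluted in water pH 7.4 to A734 0.80 and mixed with compound or Trolox standard (final 0–60 µM). A734 was read at 7 min. Percent inhibition plotted against concentration; at least three runs, in triplicate.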

Compound	pIC50
Nc1nc(Cl)nc2c1ncn2[C@@H]1O[C@H](COP(=O)(S)OP(=O)(O)O)[C@@H](O)[C@H]1O (stereo in doubt; 8B)	4.92
Nc1ncnc2c1ncn2[C@@H]1O[C@H](COP(=O)(O)OP(=O)(O)OP(=O)(O)O)[C@@H](O)[C@H]1O [ADENOSINE TRIPHOSPHATE]	4.22
Nc1nc(Cl)nc2c1ncn2[C@@H]1O[C@H](COP(=O)(S)OP(=O)(O)OP(=O)(O)O)[C@@H](O)[C@H]1O (stereo in doubt; 9A)	4.60
Nc1nc(Cl)nc2c1ncn2[C@@H]1O[C@H](COP(=O)(O)OP(=O)(O)S)[C@@H](O)[C@H]1O (stereo partly drawn)	4.89
Nc1nc(Cl)nc2c1ncn2[C@@H]1O[C@H](COP(=O)(S)OP(=O)(O)O)[C@@H](O)[C@H]1O (stereo in doubt; 8A)	4.96
Nc1ncnc2c1ncn2[C@@H]1O[C@H](COP(=O)(S)OP(=O)(O)O)[C@@H](O)[C@H]1O (stereo in doubt; 6B)	4.66
Nc1nc(Cl)nc2c1ncn2[C@@H]1O[C@H](COP(=O)(S)OP(=O)(O)OP(=O)(O)O)[C@@H](O)[C@H]1O (stereo in doubt; 9B)	4.62

Target: P2Y purinoceptor 1 (Homo sapiens, UniProt P47900)
Sequence (P47900 whole entry): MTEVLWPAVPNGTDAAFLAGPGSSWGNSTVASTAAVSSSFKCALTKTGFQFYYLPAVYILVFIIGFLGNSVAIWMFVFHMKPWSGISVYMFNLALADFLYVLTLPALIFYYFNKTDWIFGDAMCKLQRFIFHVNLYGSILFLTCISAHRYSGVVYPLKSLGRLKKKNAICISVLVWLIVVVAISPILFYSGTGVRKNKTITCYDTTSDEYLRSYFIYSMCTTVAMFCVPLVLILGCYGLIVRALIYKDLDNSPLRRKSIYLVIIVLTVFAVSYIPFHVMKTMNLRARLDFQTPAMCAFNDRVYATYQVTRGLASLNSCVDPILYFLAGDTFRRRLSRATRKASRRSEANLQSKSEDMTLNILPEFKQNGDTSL
Test: Agonist activity at GFP-tagged human P2Y1R transfected in human 1321N1 cells assessed as increase in intracellular Ca2+ level by fura 2/AM probe-based fluorescence assay
Format: functional, cell-based
Conditions: not given

Compound	pEC50
Nc1nc(Cl)nc2c1ncn2[C@@H]1O[C@H](COP(=O)(S)OP(=O)(O)O)[C@@H](O)[C@H]1O (stereo in doubt; 8B)	5.82
Nc1nc(Cl)nc2c1ncn2[C@@H]1O[C@H](COP(=O)(S)OP(=O)(O)OP(=O)(O)O)[C@@H](O)[C@H]1O (stereo in doubt; 9A)	6.14
Nc1nc(Cl)nc2c1ncn2[C@@H]1O[C@H](COP(=O)(O)OP(=O)(O)S)[C@@H](O)[C@H]1O (stereo partly drawn)	7.05
Nc1nc(Cl)nc2c1ncn2[C@@H]1O[C@H](COP(=O)(S)OP(=O)(O)O)[C@@H](O)[C@H]1O (stereo in doubt; 8A)	7.52
Nc1ncnc2c1ncn2[C@@H]1O[C@H](COP(=O)(S)OP(=O)(O)O)[C@@H](O)[C@H]1O (stereo in doubt; 6B)	6.89
Nc1nc(Cl)nc2c1ncn2[C@@H]1O[C@H](COP(=O)(S)OP(=O)(O)OP(=O)(O)O)[C@@H](O)[C@H]1O (stereo in doubt; 9B)	6.06

Target: T1, P2Y purinoceptor 11 (Homo sapiens, UniProt Q96G91)
T1 sequence (Q96G91 whole entry): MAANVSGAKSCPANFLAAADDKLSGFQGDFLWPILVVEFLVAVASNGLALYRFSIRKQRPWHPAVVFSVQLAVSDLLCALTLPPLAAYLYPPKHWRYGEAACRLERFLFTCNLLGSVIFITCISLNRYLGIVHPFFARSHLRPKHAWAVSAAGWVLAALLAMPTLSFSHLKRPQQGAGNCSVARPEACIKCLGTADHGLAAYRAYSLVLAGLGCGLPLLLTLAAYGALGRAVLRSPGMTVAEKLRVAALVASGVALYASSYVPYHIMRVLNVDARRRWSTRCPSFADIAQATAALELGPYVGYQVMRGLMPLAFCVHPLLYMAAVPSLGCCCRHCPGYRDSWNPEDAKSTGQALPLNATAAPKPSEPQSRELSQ
Test: Agonist activity at GFP-tagged human P2Y11R transfected in human 1321N1 cells assessed as increase in intracellular Ca2+ level by fura 2/AM probe-based fluorescence assay
Format: functional, cell-based
Conditions: not given

Compound	pEC50
Nc1nc(Cl)nc2c1ncn2[C@@H]1O[C@H](COP(=O)(S)OP(=O)(O)O)[C@@H](O)[C@H]1O (stereo in doubt; 8B)	6.30
Nc1nc(Cl)nc2c1ncn2[C@@H]1O[C@H](COP(=O)(S)OP(=O)(O)OP(=O)(O)O)[C@@H](O)[C@H]1O (stereo in doubt; 9A)	5.04
Nc1nc(Cl)nc2c1ncn2[C@@H]1O[C@H](COP(=O)(O)OP(=O)(O)S)[C@@H](O)[C@H]1O (stereo partly drawn)	6.00
Nc1nc(Cl)nc2c1ncn2[C@@H]1O[C@H](COP(=O)(S)OP(=O)(O)O)[C@@H](O)[C@H]1O (stereo in doubt; 8A)	5.85
Nc1ncnc2c1ncn2[C@@H]1O[C@H](COP(=O)(S)OP(=O)(O)O)[C@@H](O)[C@H]1O (stereo in doubt; 6B)	5.06
Nc1nc(Cl)nc2c1ncn2[C@@H]1O[C@H](COP(=O)(S)OP(=O)(O)OP(=O)(O)O)[C@@H](O)[C@H]1O (stereo in doubt; 9B)	5.96
